Holding throughout (assay type): ADME, organism-based
Data set [1] in a line: Volume of distribution at steady state in Lewis rat at 1 mg/kg, iv. The arrangement: dose 1 mg/kg, route intravenous. The note with it: in vivo, read-out: Vdss. Summed up: (§1)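 Male Lewis rats were given a single intravenous 1 mg/kg or oral 3 mg/kg dose. Plasma levels were measured by LC-MS/MS on a 5 min formic acid water/acetonitrile gradient. Clearance, steady-state volume, terminal half-life and oral bioavailability were derived from the concentration-time profiles.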

A short description of data set [2]: Half life in Lewis rat at 1 mg/kg, iv. The arrangement: dose 1 mg/kg, route intravenous. Particulars: in vivo. In a few lines:
as §1

A short description of data set [3]: Plasma clearance in Lewis rat at 1 mg/kg, iv. Also noted: dose 1 mg/kg, route intravenous. In a few lines: as §1
Data set [4] can be described thus: Oral bioavailability in Lewis rat at 3 mg/kg. Particulars: in vivo. Summed up: as §1

Turning to `Cc1nnc(-c2ccc(C)c(-c3ccc(C(=O)NCC4CC4)cc3)c2)o1`, the Vd in data set [1] came out at 2 L/kg. Further, the half-life (usually the time in which the quantity being followed falls by half) in data set [2] was 9 h. The clearance (as a rule, a measure of how efficiently the substance is removed, as volume per time) in data set [3] was less than 10 mL/min/kg. For the same compound, in data set [4], the bioavailability – broadly, dose-corrected exposure relative to a reference, in per cent – was determined as 50%.
